Reference: article PMC12530853 (RSC Advances, 2025)
≈ marks a conversion by molar mass, not a printed value. Entries after “also recorded” stand apart in the source; their conditions may differ.

Key:
[1] = system: CYP24A1 mRNA in HEK293T cells; test: CYP24A1 mRNA levels by quantitative PCR; assay type: cell-based
C. albicans ATCC 10231 [2] = test: Minimum inhibitory concentration; assay type: cell-based; conditions: Candida albicans, ATCC10231, read-out: Minimum inhibitory concentration (MIC) C. albicans ATCC 10231
How it was run: (§1)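 Exponential-phase yeast were washed three times in PBS and suspended at 1 × 10^3 CFU/mL in RPMI 1640. Test compound and fluconazole comparator were twofold serially diluted in microplates, each concentration in triplicate wells. Growth was read as OD600, from which the MIC was determined.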

C. albicans ATCC 14053 = test: Minimum inhibitory concentration; assay type: cell-based; conditions: Candida albicans, ATCC14053, read-out: Minimum inhibitory concentration (MIC) C. albicans ATCC 14053
How it was run: as §1

C. albicans ATCC 90028 = test: Activity against additional fungal strains; assay type: cell-based; conditions: Table 2; no quantity or unit printed
How it was run: (§2)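 Fungi in exponential phase were washed three times in PBS and resuspended at 1 × 10^3 CFU mL−1 in RPMI 1640. Test compound and fluconazole were serially diluted twofold in 96-well plates, in triplicate wells per concentration. MIC was derived from OD600 readings.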

C. albicans ATCC 24433 = test: Activity against additional fungal strains; assay type: cell-based; conditions: Table 2; no quantity or unit printed
How it was run: as §2

F. solani 52628 = test: Activity against additional fungal strains; assay type: cell-based; conditions: Table 2; no quantity or unit printed
How it was run: as §2

F. solani 46492 = test: Activity against additional fungal strains; assay type: cell-based; conditions: Table 2; no quantity or unit printed
How it was run: as §2

[3] = system: A. brasiliensis TCC 16404; test: Activity against additional fungal strains; assay type: cell-based; conditions: Table 2; no quantity or unit printed
How it was run: as §2

FO MYA 3461 = test: Activity against additional fungal strains; assay type: cell-based; conditions: Table 2; no quantity or unit printed
How it was run: as §2

[4] = system: various bacteria and fungi; test: Broad-spectrum antibacterial and antifungal MIC; assay type: cell-based; conditions: read-out: MIC (broad-spectrum antibacterial and antifungal activity)
C. albicans ATCC 10231 [5] = test: Time–kill kinetics; assay type: cell-based; conditions: 8 × MIC, after 8 h
How it was run: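 C. albicans in exponential phase was diluted to 1.5 × 10^6 cells per mL in RPMI 1640, in 5 mL tubes. Drug was added and tubes were shaken at 200 rpm and 30 °C. 100 μL aliquots went to microtiter wells, were incubated at 37 °C, and OD600 was read to estimate cell concentration.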

C. albicans ATCC 10231 [6] = test: Drug-resistance study; assay type: cell-based; conditions: after 28 serial passages
How it was run: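 Resistance development in C. albicans: the MIC of the test compound was first determined by the fungal broth microdilution method, then that determination was repeated continuously over 28 days.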

[7] = Cytotoxicity, CCK-8 assay; assay type: cell-based; conditions: human, HUVECs (human umbilical vein endothelial cells)
[8] = Cytotoxicity, CCK-8 assay; assay type: cell-based; conditions: human, Caco-2
rabbit red blood cells = test: Hemolysis assay; assay type: cell-based
How it was run: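 Rabbit erythrocytes (4% v/v in PBS) were mixed 1:1 with test compound in PBS, giving final concentrations of 2–256 μg mL−1, and incubated for 1 h at 37 °C. Samples were centrifuged at 1000g for 5 min and supernatant A490 was read. Controls were 1% Triton X-100 and PBS. Hemolysis (%) = [(sample − PBS)/(Triton − PBS)] × 100, in triplicate.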

C. albicans ATCC 10231 [9] = test: SYTOX Green membrane integrity assay; assay type: cell-based; conditions: 4 × MIC; over 20 min
How it was run: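 Overnight C. albicans was washed three times in PBS and set to OD600 0.2 in PBS. Cells were loaded with 0.3 μM SYTOX Green in the dark. Once the signal plateaued, test compound in PBS/DMF (final DMF 0.5%) was added. Fluorescence (ex 504 nm, em 523 nm) was monitored continuously for 1–2 h.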

Calcein leakage assay = conditions: liposomes mimicking fungal membranes
How it was run: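 Large unilamellar vesicles of DOPC/DOPE/PI (2:1:1) with 15 wt% ergosterol were made by film hydration in 80 mM calcein, 50 mM HEPES, 100 mM NaCl, 0.3 mM EDTA, pH 7.4. They were freeze–thawed 10×, extruded through 100 nm filters, gel-filtered, and quantified by total phosphorus. Test compound was added in HEPES buffer with 5% DMF. Read at ex 490/em 520 nm; % leakage = (Ft−Fmin)/(Fmax−Fmin)×100, with Fmax from 1% Triton X-100.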

[10] = system: C. albicans ATCC 10231 biofilm; test: Inhibition of biofilm formation; assay type: cell-based; conditions: in vitro
How it was run: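 Exponential-phase fungi at 1 × 10^6 CFU mL−1 in RPMI 1640 were allowed to adhere for 1.5 h at 37 °C, then washed twice with PBS. Fresh RPMI containing graded concentrations of test compound was added for 24 h at 37 °C in the dark. Adherent cells were stained for 3 h at 37 °C and OD was read. Results are given as % inhibition of formation.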

[11] = system: C. albicans ATCC 10231 biofilm; test: Biofilm eradication; assay type: cell-based; conditions: in vitro
How it was run: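 Overnight C. albicans was adjusted to 1 × 10^6–10^7 CFU mL−1 and grown statically for 24 h at 37 °C to give mature biofilms. After two PBS rinses, biofilms were treated with test compound in fresh medium for 24 h at 37 °C; amphotericin B was the positive control and medium alone the negative control. Staining used 0.1% crystal violet for 15 min, then 95% ethanol solubilisation and OD590. Eradication (%) = [1 − OD_test/OD_negative] × 100.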

CYP24A1 = target: T1, CYP24A1 (Homo sapiens, UniProt Q07973); test: CYP24-inhibition assay; assay type: biochemical
T1 sequence (Q07973 36-514): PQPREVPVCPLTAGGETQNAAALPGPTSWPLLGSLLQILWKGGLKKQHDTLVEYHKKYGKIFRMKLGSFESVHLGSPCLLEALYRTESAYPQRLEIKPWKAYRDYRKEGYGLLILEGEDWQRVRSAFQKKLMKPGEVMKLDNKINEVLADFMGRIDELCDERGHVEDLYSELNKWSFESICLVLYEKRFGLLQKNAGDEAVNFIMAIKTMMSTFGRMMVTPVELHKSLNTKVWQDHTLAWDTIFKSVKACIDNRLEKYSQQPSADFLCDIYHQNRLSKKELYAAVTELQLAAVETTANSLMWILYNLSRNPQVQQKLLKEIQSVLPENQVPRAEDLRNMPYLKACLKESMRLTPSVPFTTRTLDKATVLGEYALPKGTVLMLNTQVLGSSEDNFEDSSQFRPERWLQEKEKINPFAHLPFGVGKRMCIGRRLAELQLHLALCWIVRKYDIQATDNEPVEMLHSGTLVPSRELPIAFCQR
How it was run: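 Reconstituted system: 5 nM CYP24, 0.5 μM adrenodoxin and 0.05 μM adrenodoxin reductase in 100 mM Tris–HCl pH 7.4 with 1 mM EDTA. Test compound (50–200 μM) was preincubated for 15 min at room temperature. 5 μM 1,25-D3 and 1 mM NADPH were then added for 10 min at 37 °C. The reaction was stopped with 4 volumes of chloroform/methanol 3:1, and conversion was measured by C18 HPLC with UV detection at 265 nm.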

[12] = system: metabolic clearance of 1,25(OH)2D3 in HEK293T cells; test: Retention of 1,25; assay type: cell-based; conditions: 10^−7 M compound; after 24 h; LC-MS/MS

## C=C1/C(=C\C=C2/CCC[C@]3(C)[C@@H]([C@H](C)CCCC(C)(C)O)CC[C@@H]23)C[C@@H](O)C[C@@H]1O [1,25(OH)2D3, 1,25-dihydroxyvitamin D3, reference compound]
[1]; 10^−9 M, 24 h, HEK293T cells
  CYP24A1 mRNA levels, 1,25(OH)2D3 alone: significantly increased

## Cc1ccc(C=Nc2nc[nH]n2)c(O)c1 [3a, 2-{[(1H-1,2,4-Triazol-3-yl)imino]methyl}-5-methylphenol]
C. albicans ATCC 10231 [2]
  MIC: 64 µg/mL (≈ 316 µM)
C. albicans ATCC 14053
  MIC: 128 µg/mL (≈ 633 µM)

## O=[N+]([O-])c1ccc(C=Nc2nc[nH]n2)c(O)c1 [3b, 2-{[(1H-1,2,4-Triazol-3-yl)imino]methyl}-5-nitrophenol]
C. albicans ATCC 10231 [2]
  MIC: 64 µg/mL (≈ 274 µM)
C. albicans ATCC 14053
  MIC: 64 µg/mL (≈ 274 µM)

## Oc1ccc(O)c(C=Nc2ncn[nH]2)c1 [3c, 2-{[(1H-1,2,4-Triazol-5-yl)imino]methyl}benzene-1,4-diol]
C. albicans ATCC 10231 [2]
  MIC: 16 µg/mL (≈ 78.4 µM)
C. albicans ATCC 14053
  MIC: 16 µg/mL (≈ 78.4 µM)
C. albicans ATCC 90028
  Interaction against varied fungal strains: C. albicans ATCC 90028: 16
C. albicans ATCC 24433
  Interaction against varied fungal strains: C. albicans ATCC 24433: 16
F. solani 52628
  Interaction against varied fungal strains: F. solani 52628: 32
F. solani 46492
  Interaction against varied fungal strains: F. solani 46492: 32
[3]
  Interaction against varied fungal strains: A. brasiliensis TCC 16404: 32
FO MYA 3461
  Interaction against varied fungal strains: FO MYA 3461: 32
[4]
  MIC: 16 µg/mL (≈ 78.4 µM)
C. albicans ATCC 10231 [5]
  Time–kill: growth of C. albicans ATCC 10231: complete inhibition
C. albicans ATCC 10231 [6]
  Increase of MIC value in resistance development: no more than 8 fold
[7]
  viability at 24 h, 64 μg mL^−1: > 95%
  viability at 24 h, 128 μg mL^−1: > 80%
[8]
  viability at 24 h, 64 μg mL^−1: > 95%
  viability at 24 h, 128 μg mL^−1: > 80%
Rabbit red blood cells; 16–128 μg mL^−1, 37 °C, 1 h
  Hemolysis of rabbit red blood cells: no significant hemolysis
Rabbit red blood cells; rabbit red blood cells
  Half hemolytic concentration (HC50): > 256 µg/mL
C. albicans ATCC 10231 [9]
  SYTOX Green fluorescence (membrane integrity): gradual increase in fluorescence
Calcein leakage assay
  Calcein leakage from LUVs: induced leakage of the contents in a dose-dependent manner
[10]
  Inhibition of C. albicans biofilm formation: effectively inhibited
[11]
  Disruption of pre-formed mature biofilms: significantly disrupted
CYP24A1
  IC50: 202 µM
CYP24A1; read-out: Inhibition of CYP24A1
  inhibition at 100 µM: 32%
[1]; 3c 10^−10 M + 1,25(OH)2D3 10^−9 M, 24 h, relative to 1,25(OH)2D3 alone
  CYP24A1 mRNA expression, co-treatment with 1,25(OH)2D3: markedly enhanced
[1]; 10^−7 M, HEK293T cells, versus solvent control
  CYP24A1 mRNA expression, compound alone: did not affect; also recorded: did not alter
[1]; cellular models, combined with 1,25(OH)2D3
  Up-regulation of CYP24A1 mRNA levels when combined with 1,25(OH)2D3: approximately twofold
[12]
  Average concentration of 1,25(OH)2D3 remaining in HEK293T cell culture: 495 pM

## Oc1ccc(Cl)cc1C=Nc1ncn[nH]1 [3d, 2-{[(1H-1,2,4-Triazol-5-yl)imino]methyl}-4-chlorophenol]
C. albicans ATCC 10231 [2]
  MIC: 128 µg/mL (≈ 575 µM)
C. albicans ATCC 14053
  MIC: 128 µg/mL (≈ 575 µM)

## CS(=O)(=O)c1ccc(C=Nc2ncn[nH]2)cc1 [3e, 1-[4-(Methylsulfonyl)phenyl]-N-(1H-1,2,4-triazol-5-yl)methanimine]
C. albicans ATCC 10231 [2]
  MIC: 128 µg/mL (≈ 511 µM)
C. albicans ATCC 14053
  MIC: 128 µg/mL (≈ 511 µM)

## C(=Nc1ncn[nH]1)c1ccc(-c2ccccc2)cc1 [3f, 1-[(1,1′-Biphenyl)-4-yl]-N-(1H-1,2,4-triazol-5-yl)methanimine]
C. albicans ATCC 10231 [2]
  MIC: 128 µg/mL (≈ 516 µM)
C. albicans ATCC 14053
  MIC: 128 µg/mL (≈ 516 µM)
